# High-throughput results from PubChem.
# CYP2C19 activ – increases human CYP2C19 enzyme activity | P33261 | 96,000 tested, under 10 active | recombinant CYP2C19, luciferin-H EGE luminescence; hits give high values; 0 = fully inhibited enzyme, 1 = untreated enzyme | activation factor at 5 µM;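 active means activation factor of at least 2 at 5 µM in the primary screen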;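 further: 0 = wells with 2.5 mM tranylcypromine and 1 = vehicle-only wells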
# Target sequence (P33261 whole entry, looked up): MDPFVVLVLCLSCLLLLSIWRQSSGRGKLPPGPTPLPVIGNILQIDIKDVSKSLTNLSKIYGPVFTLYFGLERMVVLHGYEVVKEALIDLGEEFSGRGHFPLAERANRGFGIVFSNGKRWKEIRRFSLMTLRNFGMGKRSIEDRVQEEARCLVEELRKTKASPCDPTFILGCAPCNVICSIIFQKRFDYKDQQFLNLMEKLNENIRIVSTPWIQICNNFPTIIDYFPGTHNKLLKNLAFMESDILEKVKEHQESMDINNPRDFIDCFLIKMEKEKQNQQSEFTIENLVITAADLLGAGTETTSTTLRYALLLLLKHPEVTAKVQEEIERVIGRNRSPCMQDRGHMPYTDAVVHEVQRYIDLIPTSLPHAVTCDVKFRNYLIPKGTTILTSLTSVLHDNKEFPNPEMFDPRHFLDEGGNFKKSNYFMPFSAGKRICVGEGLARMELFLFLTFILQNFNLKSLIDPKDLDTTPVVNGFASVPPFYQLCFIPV
# Ecoli tolC – blocks growth of E. coli BW25113 tolC mutant. actives 2.2% (n = 65,000). OD615. growth inhibition, % at 10 µM (by protocol). AID 573;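 active means growth inhibition at or above a cutoff equal to the mean over every tested compound plus 3 SD, cut at about 60% in these data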;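 further: growth measured after 20 h incubation at 37 °C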
#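 Material: E. coli BW25113 ΔtolC::kan, tolC deletion mutant strain. Measure: percent growth inhibition. Schedule: 37 °C, 20 h exposure. Doses: single-point testing at 10 µM. Signal: A615 absorbance measurement. Buffer or medium: kanamycin-containing LB broth (50 µg/mL).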
# E coli WT exp – E. coli BW25113 growth inhibition, expanded screen | OD600 absorbance | growth inhibition, % at 100 µM | actives 0.15% (n = 98,000) | AID 710;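 active means growth inhibition above about 50% at one test dose, limit read from the data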;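 further: growth measured after 20 h incubation at 37 °C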
# CYP2C9 activ – increases human cytochrome P450 2C9 activity. activation factor at 5 µM. P11712. recombinant CYP2C9, luciferin-H conversion, luminescence; hits give high values; factor 1 = untreated enzyme, 0 = blocked. actives 1.4% (n = 96,000);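 active means activation factor of 2 or more for CYP2C9 at a 5 µM dose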;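 further: 0 = sulfaphenazole-blocked wells and 1 = vehicle-only wells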
# CYP2C19 inh – human CYP2C19 inhibition; P33261; CYP2C19 Supersomes, luciferin-H EGE luminescence, 30 min; inhibition, % at 5 µM; actives 21% (n = 96,000); AID 778;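 active means CYP2C19 inhibition above a set limit at 5 µM in the primary screen, cut at about 50% in these data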;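 further: plate controls were negative control wells for no effect and 2.5 mM tranylcypromine positive control for full effect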
# CYP2C9 inh – inhibitors of human CYP2C9. actives 20% (n = 96,000). inhibition, % at 5 µM. P11712. CYP2C9 Supersomes, luciferin-H conversion, luminescence. AID 777;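 active means blocking of liver enzyme CYP2C9 beyond about 50% at 5 µM, limit read from the data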
# Active calls of the source: *; . = not tested or not shown. Hits are enriched below; roughly 29% of the tested compounds scored in any of these assays.
SMILES,CYP2C19 activ,Ecoli tolC,E coli WT exp,CYP2C9 activ,CYP2C19 inh,CYP2C9 inh
COc1ccc2c(c1)C(=O)N(c1ccccc1)C(=O)C2,0.8,.,3,0.9,19,7
O=C(c1cccs1)N1CCc2c([nH]c3ccccc23)C1c1ccc(Cl)cc1 (stereo unspecified),0.8,.,-3,0.5,23,51*
O=C(CSc1nnc(Cc2cccs2)n1Cc1ccco1)Nc1cccc(Cl)c1,0.6,8,-4,0.9,38,14
N#Cc1cc(-c2ccccc2)nn1-c1ccccc1,1,3,-4,0.6,3,36
Cc1ccc(-n2nnnc2SCC(=O)NC(=O)Nc2ccc3c(c2)OCCO3)cc1,0.8,32,1,0.7,16,33
Cc1cc2oc(=O)cc(CN3CCc4ccccc43)c2cc1Cl,0.2,27,-1,0.4,79*,61*
COc1ccc(CCN2C(=O)C3C4CC(C5C(C(=O)O)=NOC45)C3C2=O)cc1OC (stereo unspecified),0.9,.,-4,1.1,8,-9
COc1ccc(-c2nn(C)c(=O)c3ccccc23)cc1NC(=O)Cn1nc(C)c2ccccc2c1=O,0.7,15,-4,0.4,30,58*
CSc1nnc(-c2sc3cc(Cl)ccc3c2Cl)n1C,0.5,15,-2,0.8,52*,24
CCCNC(=O)Cn1c(=O)oc2ccccc21,0.3,.,6,1.1,74*,-6
Cc1ccc(OCC(=O)Nc2ccc(S(=O)(=O)Nc3onc(C)c3C)cc2)cc1,1,9,-3,0.9,-2,12
c1ccc(Cc2nnc3sc(-c4ccc5c(c4)OCO5)nn23)cc1,.,0,.,.,.,.
CC(Nc1n[nH]c(=S)[nH]c1=O)C(=O)OCc1ccccc1 (stereo unspecified),0.9,-2,-7,0.1,11,90*
CC(=O)COC(=O)CCc1nc2ccccc2[nH]c1=O,0.9,.,-1,0.9,11,14
CC1=CC(C)(C)N(C(=O)C(C)N2C(=O)c3ccccc3C2=O)c2ccc(C)cc21 (stereo unspecified),0.2,.,0,0.9,83*,7
COc1cccc(NC(=O)N2CCN(Cc3nc4ccccc4c(=O)[nH]3)CC2)c1,.,-16,.,.,.,.
O=S1(=O)N=C(Nc2ccc(O)c(CN3CCCCC3)c2)c2ccccc21,1.2,-5,2,1.2,-16,-18
CC(c1ccccc1)C1CC(=O)N(Cc2ccco2)C1=O (stereo unspecified),0.1,7,1,0.7,91*,34
CCOC(=S)N/C(=N\S(=O)(=O)c1ccc(C)cc1)c1ccccc1,0.5,.,-2,0.1,46,91*
Cc1ccc(C(=O)CCNc2cccc(Br)c2)o1,0.4,1,5,0.8,62*,16
CCn1cnc2sc(-c3ccccc3)cc2c1=O,0.6,7,9,0.3,44,71*
CC(C)Sc1nc2c(c(=O)n(C)c(=O)n2C)n1C,0.2,-4,4,0.8,78*,18
Cc1ccc(C(=O)N/C(=C\c2cn(-c3ccccc3)nc2-c2ccccc2)C(=O)N2CCOCC2)cc1,0.8,.,-10,0.9,15,11
CCCCC1(C)NC(=O)N(CC(=O)Nc2ccc(S(=O)(=O)N3CCOCC3)cc2)C1=O (stereo unspecified),0.9,-8,2,0.9,6,10
CN=Cc1c(NC)nc2c(C)cccn2c1=O,1,.,11,1,-5,-3
SMILES,CYP2C19 activ,Ecoli tolC,E coli WT exp,CYP2C9 activ,CYP2C19 inh,CYP2C9 inh
CCCc1cc2c(cc1NS(=O)(=O)c1ccc(CCNC(C)=O)cc1)OCO2,0.2,-29,4,0.6,78*,40
CC1(C2(O)CC(c3ccccc3)ON2)CCCCC1 (stereo unspecified),0.5,15,6,0.8,54*,16
COCCOC(=O)c1cc(C(=O)c2cc(F)ccc2O)coc1=N,.,6,0,.,.,.
O=c1oc2ccccc2cc1-c1cn2cccnc2n1,0.4,0,-2,0.8,57*,25
COc1ccc(C(CNC(=O)c2cc3ccccc3cc2OC)N2CCCC2)cc1 (stereo unspecified),1,.,-3,0.9,4,5
CC(C)c1nnc(NC(=O)CCC(=O)NCc2ccc3c(c2)OCO3)s1,1,-13,-9,0.9,1,12
CCOc1ccccc1N(CC(=O)Nc1ccccc1C(=O)O)S(C)(=O)=O,1,-5,9,0,-2,97*
CCCOC(=O)c1cccc(NC(=O)c2cccnc2)c1,0.6,5,9,0.6,44,40
C=CCOc1ccccc1/C=c1\sc2nc(=O)c(C)nn2c1=O,.,-2,.,.,.,.
CCN(CC)c1ccc(NC(=O)CN2CCN(CC(=O)Nc3ccccc3F)CC2)cc1,0.8,8,-4,0.9,20,7
COc1ccc(-n2nc3c(c2NC(=O)c2cc(Br)ccc2Cl)CS(=O)C3)cc1 (stereo unspecified),1.2,18,-2,1.1,-16,-10
CCOc1ccc(OCCSc2nnnn2-c2ccccc2)cc1,0.7,.,-1,0.5,31,50*
CCc1cc(=O)oc2cc(OCc3nn[nH]n3)ccc12,0.8,-17,-11,0.6,23,40
O=C(CN(Cc1ccc2c(c1)OCO2)C(=O)CNS(=O)(=O)c1ccccc1)NCC1CCCO1 (stereo unspecified),0.8,18,1,0.9,21,9
CC1CCCCN1C(=O)CSc1nnc(-c2ccco2)n1CC1CCCO1 (stereo unspecified),0.2,-18,0,0.9,83*,11
COc1ccc(CN(CCN(C)C)Cc2ccccc2)c(OC)c1,0.2,.,0,0.8,82*,23
O=C(O)CCCC(=O)Nc1ccccc1C(=O)O,1.2,-14,-4,1.1,-16,-8
Cc1cc(C)c(NC2=NCC(=O)N2C2CCCCC2)c(C)c1,0.1,31,3,0.2,90*,85*
COc1ccc(-c2noc(CCCc3ccccc3)n2)cc1OC,0.2,62*,-3,0.4,80*,61*
CC(=O)N1CCc2cc(Br)cc(S(=O)(=O)NCC3CCCO3)c21 (stereo unspecified),0.8,-3,-10,1.1,24,-5
O=C(c1ccco1)N1CCN(S(=O)(=O)c2cccs2)CC1,0.1,-16,-4,0.7,88*,32
O=C(CSc1nnnn1-c1ccccc1)N1CCCc2ccccc21,0.2,.,-16,0.4,80*,58*
Cc1cccc(NS(=O)(=O)c2c(C)n[nH]c2C)c1,0.3,.,3,0.2,68*,79*
COc1ccccc1NC(=O)Nn1cnnc1,1.2,6,0,1.1,-20,-12
CC(=C1C2C=CC1C1C(=O)NC(=O)C21)c1ccccc1 (stereo unspecified),0.2,4,9,1.2,79*,-18
C=CCn1c(C(CCC(C)C)CC(C)(C)O)n[nH]c1=S (stereo unspecified),0.3,.,-2,0.8,73*,23
Cc1cccc(-n2c(SCCC(=O)O)nnc2-c2cccs2)c1C,0.9,-7,1,1.2,6,-19
COc1ccc(CCNC(=O)Cn2c(=O)oc3ccccc32)cc1OC,1,-23,7,0.9,1,13
